From publication PMC11402776 (The Journal of Biological Chemistry, 2024)
Like-named read-outs stand apart in the source and are kept apart here.

Columns and labels:
cell lysate PK (RKO) = cell lysate PK (RKO) (Homo sapiens, UniProt P14618); test: PK activity assay, RKO cell lysate; assay type: biochemical
[1] = biological target: cell lysate PK (SK-HEP-1) (Homo sapiens, UniProt P14618); test: PK activity assay, SK-HEP-1 cell lysate; assay type: biochemical; details: read-out: AC50FBP; SK-HEP-1 lysate; Control (without AIM)
cell lysate PK (A549) = cell lysate PK (A549) (Homo sapiens, UniProt P14618); test: PK activity assay, A549 cell lysate; assay type: biochemical
cell lysate PK (MGC80-3) = cell lysate PK (MGC80-3) (Homo sapiens, UniProt P14618); test: PK activity assay, MGC80-3 cell lysate; assay type: biochemical; details: MGC80-3 lysate; with AIM
cell lysate PK = assay type: biochemical, Human; details: regulators at cellular concentrations; Fig. 5A
Summary of the method: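 Lysates of control and PKM2 knockdown or knockout cells were assayed for PK by the coupled LDH/NADH method at 340 nm, 37 °C, pH 7.4. PEP was set at each line's measured cellular concentration, for example 0.07 mM for control HeLa and 0.21 mM for siPKM2 HeLa. FBP, the amino-acid mix, or both were added at cellular concentrations. Activity without regulators was set to 100%. Three independent experiments in triplicate.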

cell lysate PK (HeLa) = cell lysate PK (HeLa) (Homo sapiens, UniProt P14618); test: PK activity assay, HeLa cell lysate; assay type: biochemical
PKM2 [2] = details: read-out: dissociation constant with PKM2; cited from earlier work
[3] = tested on: glycolytic pathway in HeLa cells; test: Cellular glycolysis in treated HeLa cells; assay type: cell-based, Human
Summary of the method: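 HeLa cells in RPMI-1640 (10% FBS, 37 °C, 5% CO2), with or without an added 5 mM serine for 5 h. In a second arm, cells were serine-deprived overnight and then given fresh medium with or without serine for 5 h. Read-outs: medium glucose and lactate, and HClO4-extracted intracellular glycolytic intermediates, from which Qs and ΔGs were calculated. A cell-free HeLa-lysate glycolysis system was also run with or without 5 mM serine.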

[4] = tested on: glycolytic pathway (HeLa cell lysate); test: Cell-free glycolysis assay using HeLa cell lysate; assay type: biochemical, Human
PKM2 [5] = details: activator of PKM2; cited from earlier work

cell lysate PK (A549), sequence (P14618 2-531): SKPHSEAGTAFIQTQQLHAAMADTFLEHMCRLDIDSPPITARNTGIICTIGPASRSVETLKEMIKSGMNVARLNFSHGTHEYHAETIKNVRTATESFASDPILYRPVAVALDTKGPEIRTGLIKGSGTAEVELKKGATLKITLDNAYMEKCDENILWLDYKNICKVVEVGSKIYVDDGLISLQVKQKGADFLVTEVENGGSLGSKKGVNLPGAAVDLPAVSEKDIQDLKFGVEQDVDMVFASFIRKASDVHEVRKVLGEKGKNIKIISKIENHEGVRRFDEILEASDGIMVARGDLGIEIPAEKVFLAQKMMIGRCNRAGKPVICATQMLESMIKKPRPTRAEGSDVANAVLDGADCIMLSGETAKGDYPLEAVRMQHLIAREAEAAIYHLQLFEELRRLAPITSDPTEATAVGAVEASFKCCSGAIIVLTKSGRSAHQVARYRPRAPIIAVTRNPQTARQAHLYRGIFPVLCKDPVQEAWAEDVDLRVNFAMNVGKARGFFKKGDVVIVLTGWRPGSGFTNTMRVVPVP
cell lysate PK (HeLa), sequence (P14618 2-531): as above
cell lysate PK (RKO), sequence (P14618 2-531): as above
cell lysate PK (MGC80-3), sequence (P14618 2-531): as above
cell lysate PK (SK-HEP-1), sequence (P14618 2-531): as above

O=C(COP(=O)(O)O)[C@@H](O)[C@H](O)[C@H](O)COP(=O)(O)O [FBP]
EC50 (cell lysate PK (RKO); read-out: AC50FBP, Control (without AIM)): 0.0672 ± 0.0324 µM | EC50 (cell lysate PK (RKO); read-out: AC50FBP, with AIM): 1.07 ± 0.394 µM | EC50 [1]: 0.0289 ± 0.021 µM | ACMaxFBP (minimum concentration for maximal activation) (cell lysate PK (A549); Control (without AIM)): 279.0 ± 143.1 nM | EC50 (cell lysate PK (A549); read-out: AC50FBP, with AIM): 0.682 ± 0.126 µM | ACMaxFBP (minimum concentration for maximal activation) (cell lysate PK (A549); with AIM): 1258.9 ± 245.4 nM | AC0: concentration of FBP that completely reverses the inhibition of PK by AIM (cell lysate PK (MGC80-3)): 349.6 ± 31.2 nM | reversal of the inhibition of PK by AIM (cell lysate PK): completely reversed the inhibition | ACMaxFBP (minimum concentration for maximal activation) (cell lysate PK (HeLa); Control (without AIM)): 216.4 ± 52.8 nM | AC0: concentration of FBP that completely reverses the inhibition of PK by AIM (cell lysate PK (HeLa); with AIM): 585.2 ± 99.0 nM | ACMaxFBP (minimum concentration for maximal activation) (cell lysate PK (HeLa); with AIM): 2293.7 ± 503.7 nM | Kd (PKM2 [2]): 0.174 µM

N[C@@H](Cc1ccccc1)C(=O)O [Phenylalanine, phenylalanine]
Kd (PKM2 [2]): 507 µM

N[C@@H](CO)C(=O)O [Serine, serine]
reversal of the inhibition of PK by AIM (cell lysate PK): did not significantly reverse the inhibition | Kd (PKM2 [2]): 191 µM | glucose consumption and lactate generation with or without serine treatment ([3]; 5 mM serine 5 h): comparable | effect on glycolysis (rate, intermediate concentrations, ΔGs) ([4]; 5 mM serine): did not observe serine exert any significant effect on glycolysis

Cn1c2cc([S+](C)[O-])sc2c2cnn(Cc3cccc(N)c3)c(=O)c21 (stereo not drawn) [TEPP-46]
effect on glycolytic rate ([3]; 1 μM TEPP-46): no significant effect | parameters of glycolysis (glucose consumption, lactate generation, intermediates, Qs, ΔGs) ([4]; 1 μM TEPP-46): […] | AC90TEPP-46 (PKM2 [5]): […]

CC(C)[C@H](N)C(=O)O [Valine, valine]
Kd (PKM2 [2]): 757 ± 120 µM

NC(=O)C[C@H](N)C(=O)O [asparagine]
Kd (PKM2 [2]): 11 ± 2 µM

N[C@@H](CC(=O)O)C(=O)O [aspartate]
Kd (PKM2 [2]): 35 ± 7 µM

N[C@@H](CS)C(=O)O [cysteine]
Kd (PKM2 [2]): 5.5 µM
